In ChEMBL document CHEMBL4823293, “Fragment-based lead discovery to identify novel inhibitors that target the ATP binding site of pyruvate dehydrogenase kinases” (Bioorg Med Chem, 2021):

What was measured:
[1] = biological target: T1, [Pyruvate dehydrogenase (acetyl-transferring)] kinase isozyme 4, mitochondrial (Homo sapiens, UniProt Q16654); experiment: Inhibition of human PDHK4 co-complexed with porcine PDH using sodium pyruvate, coenzymeA and NAD as substrate preincubated with enzyme complex for 45 mins followed by ATP addition and then later incubated with substrate for 90 mins by absorption spectrophotometric assay
Target sequence in this assay (Q16654 whole entry): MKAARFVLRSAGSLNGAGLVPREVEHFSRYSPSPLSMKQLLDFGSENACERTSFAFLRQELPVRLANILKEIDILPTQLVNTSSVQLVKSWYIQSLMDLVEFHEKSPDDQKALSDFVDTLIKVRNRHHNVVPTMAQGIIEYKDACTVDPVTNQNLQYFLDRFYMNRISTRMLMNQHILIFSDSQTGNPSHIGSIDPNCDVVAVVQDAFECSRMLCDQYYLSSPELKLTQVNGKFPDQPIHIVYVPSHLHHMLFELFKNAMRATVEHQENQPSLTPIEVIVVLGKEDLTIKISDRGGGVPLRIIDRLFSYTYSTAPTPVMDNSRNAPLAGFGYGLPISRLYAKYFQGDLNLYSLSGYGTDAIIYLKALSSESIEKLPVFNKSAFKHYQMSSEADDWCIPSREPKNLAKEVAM

[2] = biological target: T2, [Pyruvate dehydrogenase (acetyl-transferring)] kinase isozyme 2, mitochondrial (Homo sapiens, UniProt Q15119); experiment: Inhibition of human PDHK2 co-complexed with porcine PDH using sodium pyruvate, coenzymeA and NAD as substrate preincubated with enzyme complex for 45 mins followed by ATP addition and then later incubated with substrate for 90 mins by absorption spectrophotometric assay
[3] = biological target: Heat shock protein HSP90 (Homo sapiens) (UniProt P07900+P08238); experiment: Inhibition of HSP90 (unknown origin) at 30 uM using labelled geldanamycin by fluorescence polarization assay; format: protein assay
Method in brief: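 Competitive fluorescence polarization with labelled geldanamycin probe, run as a commercial HSP90 assay kit; read as percent inhibition at a single concentration.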

[4] = biological target: [Pyruvate dehydrogenase (acetyl-transferring)] kinase isozyme 3, mitochondrial (Homo sapiens, UniProt Q15120); experiment: Inhibition of human PDHK3 co-complexed with porcine PDH using sodium pyruvate, coenzymeA and NAD as substrate preincubated with enzyme complex for 45 mins followed by ATP addition and then later incubated with substrate for 90 mins by absorption spectrophotometric assay
Method in brief: (§1)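 Recombinant human PDHK mixed with porcine PDH complex, held overnight at 4 °C to form PDH/PDHK complex. Inhibitor plus 0.3 or 10 µM ATP, 45 min at room temperature. Then 5.0 mM CoA, 5.0 mM pyruvate, 12 mM NAD added, 90 min at room temperature. NADH A340 taken before and after; IC50 from Hill-type curve fit against 0% and 100% activity controls.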

[5] = biological target: Serine/threonine-protein kinase mTOR (Homo sapiens) (UniProt P42345); experiment: Inhibition of human partial length wild type mTOR (L1382 to W2549 residues) expressed in mammalian expression system at 10 uM by KINOMEscan analysis
Method in brief: (§2)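 Competition-binding KINOMEscan service panel of 59 kinases; percent inhibition at 10 µM.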

[6] = biological target: T3, Branched-chain alpha-ketoacid dehydrogenase kinase (Homo sapiens, UniProt O14874); experiment: Inhibition of human recombinant BCKDK at 500 uM incubated for 60 mins by ADP-Glo kinase assay
Method in brief: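 Human recombinant BCKDK with inhibitor and 0.2 µM ATP, 60 min at 37 °C. ADP-Glo reagent 40 min at room temperature to stop and deplete ATP, then detection reagent 40 min to convert ADP to ATP; luminescence read.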

[7] = biological target: [Pyruvate dehydrogenase (acetyl-transferring)] kinase isozyme 1, mitochondrial (Homo sapiens, UniProt Q15118); experiment: Inhibition of human PDHK1 co-complexed with porcine PDH using sodium pyruvate, coenzymeA and NAD as substrate preincubated with enzyme complex for 45 mins followed by ATP addition and then later incubated with substrate for 90 mins by absorption spectrophotometric assay; method in brief: as §1
[8] = biological target: Microtubule-associated serine/threonine-protein kinase 1 (Homo sapiens) (UniProt Q9Y2H9); experiment: Inhibition of human partial length wild type MAST1 (S346 to V730 residues) expressed in mammalian expression system at 10 uM by KINOMEscan analysis; method in brief: as §2
[9] = biological target: T1, [Pyruvate dehydrogenase (acetyl-transferring)] kinase isozyme 4, mitochondrial; experiment: Inhibition of human PDHK4 assessed as reduction in acetyl-coenzymeA formation by RapidFire mass spectrometry
Method in brief: (§3)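 PDHK reaction read through downstream PDH product. Reaction mix diluted 25-fold in 0.1% formic acid. Acetyl-CoA captured on graphitic carbon SPE (5 mM ammonium acetate pH 10.0), eluted with buffer/acetonitrile/acetone 50:25:25. […] MRM at 808/79 and 808/408; peak AUC quantified, ATP signal confirming each injection.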
Target sequence in this assay (Q16654 whole entry): as above

[10] = biological target: T1, [Pyruvate dehydrogenase (acetyl-transferring)] kinase isozyme 4, mitochondrial; experiment: Inhibition of human PDHK4 assessed as reduction in acetyl-coenzymeA formation at IC50 by RapidFire mass spectrometry relative to control; method in brief: as §3
Target sequence in this assay (Q16654 whole entry, looked up): as the sequence (Q16654 whole entry) above

[11] = biological target: T2, [Pyruvate dehydrogenase (acetyl-transferring)] kinase isozyme 2, mitochondrial; experiment: Inhibition of human PDHK2 assessed as reduction in acetyl-coenzymeA formation by RapidFire mass spectrometry; method in brief: as §3
[12] = biological target: T3, Branched-chain alpha-ketoacid dehydrogenase kinase; experiment: Inhibition of human recombinant BCKDK incubated for 60 mins by ADP-Glo kinase assay

Sequence of [Pyruvate dehydrogenase (acetyl-transferring)] kinase isozyme 3, mitochondrial (Q15120 whole entry): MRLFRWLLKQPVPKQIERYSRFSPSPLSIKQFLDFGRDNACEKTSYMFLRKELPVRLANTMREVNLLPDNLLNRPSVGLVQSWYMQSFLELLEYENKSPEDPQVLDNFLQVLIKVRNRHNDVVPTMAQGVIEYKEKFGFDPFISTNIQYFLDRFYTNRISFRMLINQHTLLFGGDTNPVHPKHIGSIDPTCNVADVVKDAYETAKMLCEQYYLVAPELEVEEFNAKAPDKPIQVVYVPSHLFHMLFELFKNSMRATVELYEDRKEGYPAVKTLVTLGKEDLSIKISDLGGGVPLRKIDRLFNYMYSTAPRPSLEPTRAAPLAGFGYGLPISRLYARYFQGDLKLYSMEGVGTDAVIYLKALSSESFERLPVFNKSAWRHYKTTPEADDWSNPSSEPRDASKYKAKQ
Sequence of Microtubule-associated serine/threonine-protein kinase 1 (Homo sapiens) (Q9Y2H9 whole entry, looked up, the tested form may be a part): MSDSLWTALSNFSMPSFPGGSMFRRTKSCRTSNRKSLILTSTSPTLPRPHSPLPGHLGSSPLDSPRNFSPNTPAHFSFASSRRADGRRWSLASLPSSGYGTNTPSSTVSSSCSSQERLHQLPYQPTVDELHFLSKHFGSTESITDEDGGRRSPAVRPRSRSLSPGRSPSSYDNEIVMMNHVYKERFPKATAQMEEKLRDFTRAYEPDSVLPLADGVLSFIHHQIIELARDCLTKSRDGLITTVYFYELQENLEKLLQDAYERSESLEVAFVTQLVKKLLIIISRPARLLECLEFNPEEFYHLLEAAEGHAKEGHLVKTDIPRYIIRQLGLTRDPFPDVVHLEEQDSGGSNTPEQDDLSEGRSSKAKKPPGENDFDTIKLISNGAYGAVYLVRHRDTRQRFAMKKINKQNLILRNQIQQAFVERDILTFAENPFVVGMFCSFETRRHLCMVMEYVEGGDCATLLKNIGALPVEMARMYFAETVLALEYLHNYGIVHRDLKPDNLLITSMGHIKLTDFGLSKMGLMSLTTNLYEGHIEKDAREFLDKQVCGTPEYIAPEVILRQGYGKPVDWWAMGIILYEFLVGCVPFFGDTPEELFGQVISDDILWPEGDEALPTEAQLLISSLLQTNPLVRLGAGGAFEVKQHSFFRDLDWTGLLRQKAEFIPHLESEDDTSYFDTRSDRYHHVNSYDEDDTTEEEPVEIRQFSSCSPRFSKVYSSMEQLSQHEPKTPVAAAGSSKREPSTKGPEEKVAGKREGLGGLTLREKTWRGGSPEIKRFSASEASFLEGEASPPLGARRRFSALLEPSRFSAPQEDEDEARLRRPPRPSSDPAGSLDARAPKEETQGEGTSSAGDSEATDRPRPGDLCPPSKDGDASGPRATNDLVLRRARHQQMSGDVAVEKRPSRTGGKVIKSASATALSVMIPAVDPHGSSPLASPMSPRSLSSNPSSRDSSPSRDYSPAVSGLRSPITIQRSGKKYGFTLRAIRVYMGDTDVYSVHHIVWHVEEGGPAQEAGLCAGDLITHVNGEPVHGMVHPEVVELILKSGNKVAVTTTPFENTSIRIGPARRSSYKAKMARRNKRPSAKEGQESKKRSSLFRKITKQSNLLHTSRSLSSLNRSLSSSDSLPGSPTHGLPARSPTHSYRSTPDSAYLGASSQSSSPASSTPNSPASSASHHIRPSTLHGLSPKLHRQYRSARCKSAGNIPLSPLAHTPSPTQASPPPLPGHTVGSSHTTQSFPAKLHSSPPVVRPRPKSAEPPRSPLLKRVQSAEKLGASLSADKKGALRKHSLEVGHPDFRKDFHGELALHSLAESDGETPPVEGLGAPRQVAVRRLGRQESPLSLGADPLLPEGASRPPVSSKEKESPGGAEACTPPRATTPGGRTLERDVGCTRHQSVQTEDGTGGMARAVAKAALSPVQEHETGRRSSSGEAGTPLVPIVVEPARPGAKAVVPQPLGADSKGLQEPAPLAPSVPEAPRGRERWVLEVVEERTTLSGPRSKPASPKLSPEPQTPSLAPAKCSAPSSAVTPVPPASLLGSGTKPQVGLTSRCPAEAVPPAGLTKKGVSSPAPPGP
Sequence of [Pyruvate dehydrogenase (acetyl-transferring)] kinase isozyme 1, mitochondrial (Q15118 whole entry, the tested form may be a part): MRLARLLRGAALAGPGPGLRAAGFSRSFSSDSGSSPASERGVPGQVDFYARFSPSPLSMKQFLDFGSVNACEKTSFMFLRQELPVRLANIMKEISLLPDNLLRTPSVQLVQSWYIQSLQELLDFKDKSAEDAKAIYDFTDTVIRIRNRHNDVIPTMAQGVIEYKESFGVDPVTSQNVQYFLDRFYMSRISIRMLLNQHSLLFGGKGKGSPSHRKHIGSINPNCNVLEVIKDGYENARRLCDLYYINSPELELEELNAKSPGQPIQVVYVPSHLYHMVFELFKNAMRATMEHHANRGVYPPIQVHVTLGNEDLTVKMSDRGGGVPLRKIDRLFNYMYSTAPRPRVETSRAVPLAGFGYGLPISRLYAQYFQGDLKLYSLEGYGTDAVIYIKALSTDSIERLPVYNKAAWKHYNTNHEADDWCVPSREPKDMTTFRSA

| Structure (SMILES) | IC50 [1] | IC50 [2] | other results |
| --- | --- | --- | --- |
| CCCc1[nH]c2nc(C)ncc2c1C | > 30 µM | 14.7 µM | – |
| c1cnc2[nH]c3c(C4CC4)cccc3c2c1 | > 300 µM | 3.5 µM | – |
| C/C=C/c1[nH]c2nc(C)nc(Cl)c2c1Cl | 8 µM | 1.5 µM | – |
| CNc1cccc2c1NC(=O)C2(C)C | 12.8 µM | 0.59 µM | inhibition [3]: 3.2%; IC50 [4]: 8.4 µM; inhibition [5]: 58%; inhibition [6]: 14%; IC50 [7]: 0.37 µM; inhibition [8]: 60% |
| CC1(C)C(=O)Nc2c(C3CC3)cccc21 | 43.6 µM | 4.9 µM | – |
| CNC(=O)c1[nH]c2nc(C)nc(Cl)c2c1Br | > 30 µM | > 30 µM | – |
| CCCc1[nH]c2nc(C)nc(Cl)c2c1C | > 30 µM | 9.9 µM | – |
| CCCc1[nH]c2nc(C)ncc2c1C#N | > 30 µM | > 30 µM | – |
| CC1(C)C(=O)Nc2c(N)cccc21 | > 300 µM | > 300 µM | – |
| CCc1cccc2c1NC(=O)C2(C)C | > 300 µM | 11 µM | – |
| CNC(=O)c1[nH]c2nc(C)nc(Cl)c2c1C | > 100 µM | 42.8 µM | – |
| O=C1Cc2ccccc2N1 [OXINDOLE] | – | – | IC50 [9]: > 2000 µM; inhibition [10]: 29%; IC50 [11]: 958 µM |
| Cc1cnc2[nH]c3c(C4CC4)cccc3c2n1 | 5.9 µM | 0.71 µM | IC50 [12]: > 300 µM |
| CCCc1[nH]c2nc(C)ncc2c1Cl | 11 µM | 1.8 µM | – |
| COC(=O)c1ccc(O)cc1O [METHYL 2,4-DIHYDROXYBENZOATE] | – | – | IC50 [9]: 345 µM; IC50 [11]: 192 µM |
| Cc1cnc2[nH]c3c(C4CC4)cccc3c2c1 | 12 µM | 2 µM | – |
| CCCc1[nH]c2nc(C)ncc2c1Br | 12.4 µM | 2.2 µM | – |
| CC1(C)C(=O)Nc2ccccc21 | > 300 µM | 279 µM | IC50 [9]: 890 µM; IC50 [11]: 50.2 µM |
